Test results: ChEMBL document CHEMBL1159064 (J Med Chem, 2010)
Activity calls are given as the source filed them. No cut-off for these calls is given here.

Experiments:
[1] = target: D(2) dopamine receptor (Homo sapiens, UniProt P14416); assay: Displacement of [3H]spiperone from dopamine D2 receptor expressed in HEK293 cells by liquid scintillation counting; assay type: cell-based
Method in brief: (§1)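 Membranes from stably transfected HEK293 cells (15 μg/tube) expressing D1 (radioligand [3H]SCH23390) or D2 (radioligand [3H]spiperone), 0.7 nM radioligand, compound 1 nM–100 μM, duplicate tubes, 50 min at 30 °C. Buffer 50 mM Tris, 4 mM MgCl2, pH 7.4. Nonspecific binding with 10 μM SCH23390 (D1) or spiperone (D2). GF/B filtration, scintillation counting. Ki by sigmoidal nonlinear regression.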

[2] = target: D(1A) dopamine receptor (Homo sapiens, UniProt P21728); assay: Displacement of [3H]SCH23390 from dopamine D1 receptor expressed in HEK293 cells by liquid scintillation counting; assay type: cell-based; method in brief: as §1
Chain of D(1A) dopamine receptor (P21728 whole entry): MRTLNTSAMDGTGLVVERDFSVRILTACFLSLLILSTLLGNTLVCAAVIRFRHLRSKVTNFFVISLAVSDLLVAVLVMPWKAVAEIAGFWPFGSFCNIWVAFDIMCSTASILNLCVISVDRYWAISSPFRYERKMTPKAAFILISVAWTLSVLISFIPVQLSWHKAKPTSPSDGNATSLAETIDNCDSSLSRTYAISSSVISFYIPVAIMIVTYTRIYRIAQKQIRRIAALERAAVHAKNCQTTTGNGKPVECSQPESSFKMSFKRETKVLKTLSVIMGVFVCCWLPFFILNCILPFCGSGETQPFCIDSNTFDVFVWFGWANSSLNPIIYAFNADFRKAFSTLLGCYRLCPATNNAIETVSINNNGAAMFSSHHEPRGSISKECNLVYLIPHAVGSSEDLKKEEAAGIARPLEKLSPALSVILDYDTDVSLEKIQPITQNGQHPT

[3] = target: T1, 5-hydroxytryptamine receptor 1A (Homo sapiens, UniProt P08908); assay: Displacement of [3H]8-OH-DPAT from 5HT1A receptor expressed in CHO cells by liquid scintillation counting; assay type: cell-based
T1 sequence (P08908 whole entry): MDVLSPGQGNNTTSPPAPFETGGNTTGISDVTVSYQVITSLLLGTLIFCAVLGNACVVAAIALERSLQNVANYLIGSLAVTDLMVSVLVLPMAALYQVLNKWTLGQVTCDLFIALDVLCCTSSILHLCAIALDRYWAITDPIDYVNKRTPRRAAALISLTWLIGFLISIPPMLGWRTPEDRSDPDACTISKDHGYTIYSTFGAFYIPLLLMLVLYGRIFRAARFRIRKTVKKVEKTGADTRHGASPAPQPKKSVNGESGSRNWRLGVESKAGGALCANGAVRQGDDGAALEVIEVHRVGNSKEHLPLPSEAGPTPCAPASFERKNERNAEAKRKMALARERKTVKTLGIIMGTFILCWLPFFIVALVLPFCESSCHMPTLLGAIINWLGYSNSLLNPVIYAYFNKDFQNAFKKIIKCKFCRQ
Method in brief: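 Binding buffer 50 mM Tris, 4 mM MgCl2, pH 7.4. Nonspecific binding defined with 10 μM of a selective 5-HT1A antagonist. GF/B filtration with cold Tris/EDTA wash, scintillation counting. IC50/Ki by sigmoidal nonlinear regression. Mean of 5-6 experiments.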

[4] = target: T1, 5-hydroxytryptamine receptor 1A; assay: […] activity at 5HT1A receptor expressed in CHO cells assessed as inhibition of 5-HT-stimulated [35S]GTPgamma binding; assay type: functional, cell-based
[5] = target: T2, 5-hydroxytryptamine receptor 1A (Homo sapiens) (UniProt P08908); assay: Antagonist activity at 5HT1A receptor expressed in CHO cells assessed as inhibition of 5-HT-stimulated [35S]GTPgamma binding relative to control; assay type: functional, cell-based
T2 sequence (whole entry): T1 sequence (P08908 whole entry)

[6] = target: T2, 5-hydroxytryptamine receptor 1A (Homo sapiens); assay: Agonist activity at 5HT1A receptor expressed in CHO cells assessed as stimulation of [35S]GTPgamma binding relative to control; assay type: functional, cell-based
[7] = target: T1, 5-hydroxytryptamine receptor 1A; assay: Agonist activity at 5HT1A receptor expressed in CHO cells assessed as stimulation of [35S]GTPgamma binding; assay type: functional, cell-based
[8] = system: Rattus norvegicus; assay: Increase in ventral tegmental area dopaminergic neuron bursting level in D2-like receptor antagonist raclopride-pretreated Sprague-Dawley rat at 1 mg/kg, iv in pretreated with 5HT1A receptor antagonist WAY-100635; assay type: functional, organism-based; design: dose 1 mg/kg
[9] = system: Rattus norvegicus; assay: Increase in ventral tegmental area dopaminergic neuron firing rate in D2-like receptor antagonist raclopride-pretreated Sprague-Dawley rat at 1 mg/kg, iv in pretreated with 5HT1A receptor antagonist WAY-100635; assay type: functional, organism-based; design: dose 1 mg/kg
[10] = system: Rattus norvegicus; assay: Anxiolytic effect in Sprague-Dawley rat assessed as increase in number of entries at open arm at 3 mg/kg, ip pretreated for 1 hr by elevated plus maze test; assay type: functional, organism-based; design: dose 3 mg/kg
Method in brief: (§2)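 Male rats, 250-300 g, given saline or test compound ip (1.0 or 3.0 mg/kg) 1 h before the maze. Two open and two closed arms (40 cm walls), 50 × 10 cm arms, raised 50 cm. Rat placed on centre facing a closed arm and allowed 5 min to explore. Video tracking recorded open-arm entries and time. Mean ± SE, n = 7-9; comparison to the saline group.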

[11] = system: Rattus norvegicus; assay: Increase in ventral tegmental area dopaminergic neuron firing rate in D2-like receptor antagonist raclopride-pretreated Sprague-Dawley rat at 1 mg/kg, iv in presence of 5HT1A receptor antagonist WAY-100635 administered post compound dose; assay type: functional, organism-based; design: dose 1 mg/kg
[12] = system: Rattus norvegicus; assay: Increase in ventral tegmental area dopaminergic neuron bursting level in D2-like receptor antagonist raclopride-pretreated Sprague-Dawley rat at 1 mg/kg, iv in presence of 5HT1A receptor antagonist WAY-100635 administered post compound dose; assay type: functional, organism-based; design: dose 1 mg/kg
[13] = system: Rattus norvegicus; assay: Anxiolytic effect in Sprague-Dawley rat assessed as increase in time spent at open arm at 3 mg/kg, ip pretreated for 1 hr by elevated plus maze test; assay type: functional, organism-based; design: dose 3 mg/kg; method in brief: as §2
[14] = system: Rattus norvegicus; assay: Increase in ventral tegmental area dopaminergic neuron bursting level in D2-like receptor antagonist raclopride-pretreated Sprague-Dawley rat at 1 mg/kg, iv relative to untreated control; assay type: functional, organism-based; design: dose 1 mg/kg
[15] = system: Rattus norvegicus; assay: Anxiolytic effect in Sprague-Dawley rat assessed as increase in time spent at open arm at 1 mg/kg, ip pretreated for 1 hr by elevated plus maze test; assay type: functional, organism-based; design: dose 1 mg/kg; method in brief: as §2
[16] = system: Rattus norvegicus; assay: Anxiolytic effect in Sprague-Dawley rat assessed as increase in number of entries at open arm at 1 mg/kg, ip pretreated for 1 hr by elevated plus maze test; assay type: functional, organism-based; design: dose 1 mg/kg; method in brief: as §2

Chain of D(2) dopamine receptor (P14416 whole entry): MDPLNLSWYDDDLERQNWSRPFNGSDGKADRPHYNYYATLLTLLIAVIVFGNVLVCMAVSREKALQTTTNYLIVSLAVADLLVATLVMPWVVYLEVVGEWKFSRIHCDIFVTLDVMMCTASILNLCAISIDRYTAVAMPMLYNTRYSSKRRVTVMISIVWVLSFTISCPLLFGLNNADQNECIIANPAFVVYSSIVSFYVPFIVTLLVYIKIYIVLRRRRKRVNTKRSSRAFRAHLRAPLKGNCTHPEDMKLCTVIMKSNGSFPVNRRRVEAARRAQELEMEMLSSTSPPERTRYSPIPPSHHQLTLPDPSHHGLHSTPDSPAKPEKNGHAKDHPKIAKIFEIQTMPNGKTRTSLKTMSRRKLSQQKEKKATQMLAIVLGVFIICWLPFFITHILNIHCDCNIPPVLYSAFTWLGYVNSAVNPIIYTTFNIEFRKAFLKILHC

CCCN1CCc2cccc3c2[C@H]1Cc1cccc(OCC=C(C)C)c1-3 was tested, and the Ki [1] was greater than 10000 nM, the Ki [2] was greater than 10000 nM and the Ki ([3]; read-out: Ki) was 149 nM.
Compound CCCN1CCc2cccc3c2[C@H]1Cc1ccc2c(c1-3)OC(C)C2C (mixture of isomers) has a Ki ([3]; read-out: Ki) of 90 nM.
In the case of NCCc1c[nH]c2ccc(O)cc12 [SEROTONIN], the IC50 ([4]; cho) is reported as “Not Active” and the Imax [5] is reported as “inactive”.
In the case of C#CCOc1cccc2c1-c1cccc3c1[C@@H](C2)N(C)CC3, the Emax [6] is reported as 73%, the Ki [1] is reported as greater than 10000 nM and the Ki [2] is reported as greater than 10000 nM. The Ki ([3]; read-out: Ki) was 14 nM and the EC50 ([7]; read-out: EC50) was 180 nM.
C=CC(C)c1ccc2c(c1O)-c1cccc3c1[C@@H](C2)N(CCC)CC3 (mixture of isomers) gave a Ki ([3]; read-out: Ki) greater than 10000 nM.
C=CCOc1cccc2c1-c1cccc3c1[C@@H](C2)N(CCC)CC3 gave a Ki [1] greater than 10000 nM, a Ki [2] greater than 10000 nM and a Ki ([3]; read-out: Ki) of 279 nM.
C=CC(C)Oc1cccc2c1-c1cccc3c1[C@@H](C2)N(CCC)CC3 (mixture of isomers) showed a Ki ([3]; read-out: Ki) greater than 10000 nM.
CCCN1CCc2cccc3c2[C@H]1Cc1c(CC=C(C)C)ccc(O)c1-3 was tested, and the Ki [1] was greater than 10000 nM, the Ki [2] was greater than 10000 nM and the Ki ([3]; cho) was “Not Active”.
C=CCOc1cccc2c1-c1cc(OC)cc3c1[C@@H](C2)N(C)CC3 gave a Ki [1] greater than 10000 nM, a Ki [2] greater than 10000 nM and a Ki ([3]; read-out: Ki) of 66 nM.
Work on C=CC(C)c1ccc(O)c2c1C[C@@H]1c3c(cccc3-2)CCN1CCC (mixture of isomers) yielded a Ki ([3]; read-out: Ki) of 626 nM.
Cc1cc2ccc3c(c2o1)-c1cccc2c1[C@@H](C3)N(C)CC2 was tested, and the Ki [1] was greater than 10000 nM, the Ki [2] was greater than 10000 nM and the Ki ([3]; read-out: Ki) was 29 nM.
For CCCN1CCc2cccc3c2[C@H]1Cc1ccc2c(C)c(C)oc2c1-3, the Ki [1] was greater than 10000 nM, the Ki [2] was greater than 10000 nM and the Ki ([3]; read-out: Ki) was 510 nM.
For CCCN1CCc2cccc3c2[C@H]1Cc1ccc2cc(C)oc2c1-3, the Ki [1] was greater than 10000 nM, the Ki [2] was greater than 10000 nM and the Ki ([3]; read-out: Ki) was 320 nM.
CCCN1CCc2cccc3c2[C@H]1Cc1cccc(O)c1-3 showed a Ki [2] greater than 10000 nM and a Ki ([3]; read-out: Ki) of 45 nM.
C=CCOc1cccc2c1-c1cccc3c1[C@@H](C2)N(C)CC3 was tested, and the Emax [6] was 61%, the IC50 ([4]; read-out: IC50) was 323 nM and the Ki [1] was greater than 10000 nM. It also gave a Ki [2] greater than 10000 nM, a Ki ([3]; read-out: Ki) of 12 nM and an Imax [5] of 100%. It also gave an EC50 ([7]; read-out: EC50) of 56 nM.
In the case of COc1cc2c3c(c1)-c1c(O)cccc1C[C@H]3N(C)CC2, the Ki [1] is reported as 235 nM, the Ki [2] is reported as 46 nM and the Ki ([3]; read-out: Ki) is reported as 258 nM.
C=C(C)COc1cccc2c1-c1cccc3c1[C@@H](C2)N(CCC)CC3 gave a Ki [1] greater than 10000 nM, a Ki [2] greater than 10000 nM and a Ki ([3]; read-out: Ki) of 373 nM.
For C[C@@H]1Cc2ccc3c(c2O1)-c1cccc2c1[C@@H](C3)N(C)CC2 (relative stereo), the Activity [8] was “inactive”, the Activity [9] was “inactive” and the Emax [6] was 127%. The Activity [10] was “Active”, the IC50 ([4]; cho) was “Not Active” and the Activity [11] was “inactive”. The Ki [1] was greater than 10000 nM, the Ki [2] was greater than 10000 nM and the Ki ([3]; read-out: Ki) was 3.1 nM. For the same compound, the Imax [5] was “inactive”, the Activity [12] was “inactive” and the EC50 ([7]; read-out: EC50) was 86 nM. The Activity [13] was “Active” and the Activity [14] was “Active”.
C[C@H]1Cc2ccc3c(c2O1)-c1cccc2c1[C@@H](C3)N(C)CC2 (relative stereo) was tested, and the Emax [6] was “inactive”, the Activity [10] was “inactive” and the IC50 ([4]; read-out: IC50) was 18 nM. For the same compound, the Activity [15] was “inactive”, the Activity [16] was “inactive” and the Ki [1] was greater than 10000 nM. The Ki [2] was greater than 10000 nM, the Ki ([3]; read-out: Ki) was 45.3 nM and the Imax [5] was 100%. The EC50 ([7]; cho) was “Not Active” and the Activity [13] was “inactive”.
In the case of CCCN1CCc2cccc3c2[C@H]1Cc1ccc2c(c1-3)OC(C)C2 (mixture of isomers), the Ki ([3]; read-out: Ki) is reported as 340 nM.
For C#CCOc1cccc2c1-c1cccc3c1[C@@H](C2)N(CCC)CC3, the Ki [1] was greater than 10000 nM, the Ki [2] was greater than 10000 nM and the Ki ([3]; read-out: Ki) was 55 nM.
Work on CC1Cc2ccc3c(c2O1)-c1cc(O)cc2c1[C@@H](C3)N(C)CC2 (mixture of isomers) yielded a Ki ([3]; read-out: Ki) of 12 nM.
In the case of CC#CCOc1cccc2c1-c1cccc3c1[C@@H](C2)N(CCC)CC3, the Ki [1] is reported as greater than 10000 nM, the Ki [2] is reported as greater than 10000 nM and the Ki ([3]; read-out: Ki) is reported as 125 nM.
Work on C=CCc1ccc2c(c1O)-c1cccc3c1[C@@H](C2)N(CCC)CC3 yielded a Ki [1] greater than 10000 nM, a Ki [2] greater than 10000 nM and a Ki ([3]; read-out: Ki) of 793 nM.
For CN1CCc2cccc3c2[C@H]1Cc1cccc(O)c1-3, the Ki [1] was 208 nM, the Ki [2] was 61 nM and the Ki ([3]; read-out: Ki) was 49 nM.
C=CCc1ccc2c(c1O)-c1cccc3c1[C@@H](C2)N(C)CC3 was tested, and the Ki [1] was greater than 10000 nM, the Ki [2] was greater than 10000 nM and the Ki ([3]; read-out: Ki) was 135 nM.
C=C(C)Cc1ccc2c(c1O)-c1cccc3c1[C@@H](C2)N(CCC)CC3 was tested, and the Ki [1] was greater than 10000 nM, the Ki [2] was greater than 10000 nM and the Ki ([3]; cho) was “Not Active”.
With C/C=C/COc1cccc2c1-c1cccc3c1[C@@H](C2)N(CCC)CC3 the Ki ([3]; read-out: Ki) was 11 nM.
C=CCc1ccc2c(c1O)-c1cc(OC)cc3c1[C@@H](C2)N(C)CC3 showed a Ki [1] greater than 10000 nM, a Ki [2] greater than 10000 nM and a Ki ([3]; read-out: Ki) of 144 nM.
With CCCN1CCc2cccc3c2[C@H]1Cc1ccc2c(c1-3)OC(C)(C)C2 the Ki [1] was greater than 10000 nM, the Ki [2] was greater than 10000 nM and the Ki ([3]; read-out: Ki) was 630 nM.
For CC1Cc2ccc3c(c2O1)-c1cccc2c1[C@@H](C3)N(C)CC2 (mixture of isomers), the Emax [6] was “inactive”, the IC50 ([4]; read-out: IC50) was 323 nM and the Ki [1] was greater than 10000 nM. The Ki [2] was greater than 10000 nM, the Ki ([3]; read-out: Ki) was 6.7 nM and the Imax [5] was 100%. For the same compound, the EC50 ([7]; cho) was “Not Active”.
